Laboratory results from publication PMC3331960 (Nature chemical biology, 2012).
Where “and” joins values, the source holds several entries; their conditions need not be identical. Equal entries are not always repeated. Where no end group is shown, it is not given here. The star is where a group is joined. Biotin = O=C1N[C@H]2[C@H](CS[C@H]2CCCCC(=O)*)N1

Tests used:
TIR1-IAA31 = TIR1-IAA31 (Arabidopsis thaliana, UniProt Q570C0+Q8H174); assay: [3H]-IAA binding, TIR1-IAA31
How it was run: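 ASK1-TIR1 (insect cells, 0.44 μg) and full-length GST-IAA31 (E. coli, 1:10 molar) were incubated with [³H]-IAA >1 h at 4°C in pH 8.0 Tris buffer, then filter-bound and scintillation counted. KD came from nonlinear regression of saturation and/or homologous competition binding data; independent assays run in triplicate.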

TIR1-IAA28 = TIR1-IAA28 (Arabidopsis thaliana, UniProt Q570C0+Q9XFM0); assay: [3H]-IAA homologous competitive binding, TIR1-IAA28; conditions: Kd (Mean ± SEM), TIR1-IAA28, homologous competition
How it was run: (§1)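 Homologous competition: insect-cell ASK1-TIR1 (0.44 μg) plus E. coli GST-Aux/IAA (1:10 molar), in pH 8.0 Tris binding buffer, >1 h at 4°C. Fixed [³H]-IAA (5, 10, 25 or 100 nM, kept below half the IC50) with rising cold IAA. Filter binding, scintillation counting. Specific binding fitted to a one-site competition model by nonlinear regression. Independent assays run in triplicate.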

TIR1-IAA3 = TIR1-IAA3 (Arabidopsis thaliana, UniProt Q38822+Q570C0); assay: [3H]-IAA saturation binding, TIR1-IAA3; conditions: Kd (Mean ± SEM)
How it was run: (§2)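 Saturation binding: insect-cell ASK1-TIR1 (0.44 μg) with GST-tagged full-length, truncated or degron-mutated IAA protein from E. coli (1:10 molar). Incubated >1 h at 4°C in pH 8.0 Tris/NaCl/glycerol/Tween buffer with at least six [³H]-IAA concentrations either side of the KD. Filter-trapped and scintillation counted; nonspecific binding determined with 1000x cold IAA. KD by nonlinear regression; independent assays in triplicate.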

AFB5-IAA7 = AFB5-IAA7 (Arabidopsis thaliana, UniProt Q38825+Q9LTX2); assay: [3H]-IAA radioligand binding
How it was run: (§3)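 ASK1-TIR1 or ASK1-AFB5 (0.44 μg, insect cells) with E. coli GST-IAA7 (1:10 molar), >1 h at 4°C in pH 8.0 Tris binding buffer. KD from [³H]-IAA saturation binding. Ki from competition with cold 1-NAA, 2,4-D or picloram against fixed [³H]-IAA (5–100 nM), fitted to a one-site competition model by nonlinear regression. Filter binding with scintillation read-out; triplicates.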

TIR1-IAA7 DII [1] = molecular target: T1, TIR1-IAA7 DII (Arabidopsis thaliana, UniProt Q38825+Q570C0, DEL96-243); assay: [3H]-IAA saturation binding, TIR1 with biotinylated IAA7 DII peptide; conditions: Kd (Mean ± SEM), TIR1-biotinylated peptide DII of IAA7, saturation binding
TIR1-bdl = TIR1-bdl (Arabidopsis thaliana, UniProt Q570C0); assay: [3H]-IAA binding at 200 nM, TIR1-ASK1 with bdl; conditions: 200 nM [3H] IAA, TIR1-ASK1 and bdl
How it was run: (§4)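 ASK1-TIR1 (tagged, co-expressed in Hi5 insect cells) and GST-Aux/IAA or mutant (E. coli), at 0.44 μg and 1:10 molar ratio as applicable, or synthetic biotinylated degron peptide. Incubated >1 h at 4°C in Tris-HCl pH 8.0/200 mM NaCl/10% glycerol/0.1% Tween 20 with [³H]-IAA (20 Ci/mmol). Trapped on PEI-treated glass-fibre filters, washed thrice, scintillation counted. Nonspecific binding determined with 1000x cold IAA.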

TIR1-IAA1 = TIR1-IAA1 (Arabidopsis thaliana, UniProt P49677+Q570C0); assay: [3H]-IAA homologous competitive binding, TIR1-IAA1; conditions: Kd (Mean ± SEM), TIR1-IAA1, homologous competition
How it was run: as §1

TIR1-IAA7 K35Q R36Q = TIR1-IAA7 K35Q R36Q (Arabidopsis thaliana, UniProt Q38825+Q570C0, K35Q/R36Q); assay: [3H]-IAA binding at 200 nM, TIR1-IAA7 K35Q R36Q; conditions: 200 nM [3H]-IAA, Lys35Gln Arg36Gln mutant compared to TIR1-IAA7
TIR1-IAA7 = molecular target: T2, TIR1-IAA7 (Arabidopsis thaliana, UniProt Q38825+Q570C0); assay: [3H]-IAA radioligand binding
T2 sequence (Q570C0 1-594): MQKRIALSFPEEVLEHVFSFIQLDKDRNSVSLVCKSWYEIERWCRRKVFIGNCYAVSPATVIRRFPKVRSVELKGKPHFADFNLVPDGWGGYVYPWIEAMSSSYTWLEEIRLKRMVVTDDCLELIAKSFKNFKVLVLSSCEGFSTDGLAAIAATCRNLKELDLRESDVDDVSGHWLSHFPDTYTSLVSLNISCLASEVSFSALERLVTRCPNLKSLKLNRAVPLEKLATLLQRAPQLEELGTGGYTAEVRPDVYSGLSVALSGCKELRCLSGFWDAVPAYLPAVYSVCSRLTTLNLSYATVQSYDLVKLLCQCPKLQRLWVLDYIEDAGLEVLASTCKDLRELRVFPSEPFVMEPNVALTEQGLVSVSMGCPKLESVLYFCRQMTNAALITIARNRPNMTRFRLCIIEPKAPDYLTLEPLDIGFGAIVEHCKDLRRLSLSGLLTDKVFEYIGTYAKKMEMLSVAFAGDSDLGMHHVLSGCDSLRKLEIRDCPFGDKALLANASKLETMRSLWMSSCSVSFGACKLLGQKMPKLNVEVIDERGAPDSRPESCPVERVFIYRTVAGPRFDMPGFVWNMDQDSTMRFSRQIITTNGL
T2 sequence (Q39255 1-160 partner): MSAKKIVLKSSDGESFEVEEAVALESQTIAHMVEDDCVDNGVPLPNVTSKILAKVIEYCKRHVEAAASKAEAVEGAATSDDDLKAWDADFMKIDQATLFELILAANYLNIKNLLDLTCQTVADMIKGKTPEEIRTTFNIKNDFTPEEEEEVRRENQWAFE
T2 sequence (Q38825 1-243): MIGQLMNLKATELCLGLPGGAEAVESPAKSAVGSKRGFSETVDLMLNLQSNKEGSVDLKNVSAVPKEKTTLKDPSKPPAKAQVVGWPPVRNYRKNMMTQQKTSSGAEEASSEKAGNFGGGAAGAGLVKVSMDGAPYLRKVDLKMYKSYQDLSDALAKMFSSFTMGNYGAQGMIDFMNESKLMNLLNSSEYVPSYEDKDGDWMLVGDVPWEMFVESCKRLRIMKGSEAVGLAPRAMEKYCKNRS
How it was run: as §3

TIR1-IAA17 = TIR1-IAA17 (Arabidopsis thaliana, UniProt P93830+Q570C0); assay: [3H]-IAA homologous competitive binding, TIR1-IAA17; conditions: Kd (Mean ± SEM), TIR1-IAA17, homologous competition
How it was run: as §1

TIR1-IAA7 K35Q = TIR1-IAA7 K35Q (Arabidopsis thaliana, UniProt Q38825+Q570C0, K35Q); assay: [3H]-IAA binding at 200 nM, TIR1-IAA7 K35Q; conditions: 200 nM [3H]-IAA, Lys35Gln mutant compared to TIR1-IAA7
IAA7 = IAA7 (Arabidopsis thaliana, UniProt Q38825); assay: [3H]-IAA binding at 200 nM, IAA7 alone; conditions: 200 nM [3H] IAA
How it was run: as §4

TIR1-IAA12 GWPPVR = TIR1-IAA12 GWPPVR (Arabidopsis thaliana, UniProt Q38830+Q570C0, G77R/I76V); assay: [3H]-IAA saturation binding, TIR1-IAA12 GWPPVR
How it was run: as §2

IAA7 DII = IAA7 DII (Arabidopsis thaliana, UniProt Q38825); assay: [3H]-IAA binding at 200 nM, IAA7 DII peptide alone; conditions: 200 nM [3H] IAA
How it was run: as §4

TIR1-slr = assay: [3H]-IAA binding at 200 nM, TIR1-ASK1 with slr; set-up: species or system Arabidopsis thaliana; conditions: 200 nM [3H] IAA, TIR1-ASK1 and slr
How it was run: as §4

TIR1 = TIR1 (Arabidopsis thaliana, UniProt Q570C0); assay: [3H]-IAA binding at 200 nM, TIR1 alone; conditions: 200 nM [3H] IAA
How it was run: as §4

TIR1-IAA7^axr2-1 = TIR1-IAA7^axr2-1 (Arabidopsis thaliana, UniProt Q38825+Q570C0, P87S); assay: [3H]-IAA binding at 200 nM, TIR1-IAA7 axr2-1; conditions: 200 nM [3H] IAA
How it was run: as §4

TIR1-DI-DII = TIR1-DI-DII (Arabidopsis thaliana, UniProt Q38825+Q570C0); assay: [3H]-IAA saturation binding, TIR1-DI-DII
How it was run: as §2

TIR1-IAA7 DII [2] = molecular target: T1, TIR1-IAA7 DII; assay: Surface plasmon resonance, TIR1 over immobilized IAA7 DII peptide; assay type: binding; conditions: co-injection of TIR1 with auxin, vs no auxin
TIR1-IAA14 = TIR1-IAA14 (Arabidopsis thaliana, UniProt Q38832+Q570C0); assay: [3H]-IAA homologous competitive binding, TIR1-IAA14; conditions: TIR1-IAA14, homologous competition
How it was run: as §1

TIR1-ASK1 complex = molecular target: T3, TIR1-ASK1 complex (Arabidopsis thaliana, UniProt Q570C0;Q39255); assay: SPR
T3 sequence 1: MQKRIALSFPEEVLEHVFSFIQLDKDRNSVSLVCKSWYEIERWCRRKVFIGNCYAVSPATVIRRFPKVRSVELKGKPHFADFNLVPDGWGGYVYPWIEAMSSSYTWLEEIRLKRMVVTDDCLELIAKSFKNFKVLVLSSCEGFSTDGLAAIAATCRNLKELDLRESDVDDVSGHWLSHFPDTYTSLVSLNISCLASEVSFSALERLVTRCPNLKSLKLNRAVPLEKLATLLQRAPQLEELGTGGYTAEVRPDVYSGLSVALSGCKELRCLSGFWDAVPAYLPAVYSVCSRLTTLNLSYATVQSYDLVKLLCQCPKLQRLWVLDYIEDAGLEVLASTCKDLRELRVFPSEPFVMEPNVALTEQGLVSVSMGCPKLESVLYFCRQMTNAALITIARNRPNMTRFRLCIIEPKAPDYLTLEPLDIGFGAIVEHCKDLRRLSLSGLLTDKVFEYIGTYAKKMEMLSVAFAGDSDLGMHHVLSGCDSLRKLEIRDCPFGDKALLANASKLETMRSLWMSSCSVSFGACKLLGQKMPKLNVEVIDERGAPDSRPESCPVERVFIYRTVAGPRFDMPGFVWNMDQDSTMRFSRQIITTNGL
T3 sequence 2: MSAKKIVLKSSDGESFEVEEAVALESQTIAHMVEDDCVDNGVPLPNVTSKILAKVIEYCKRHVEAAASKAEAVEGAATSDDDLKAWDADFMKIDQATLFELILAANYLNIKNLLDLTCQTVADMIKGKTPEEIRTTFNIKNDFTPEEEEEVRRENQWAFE

## O=C(O)Cc1c[nH]c2ccccc12 [IAA, Indole-3-acetic acid]
TIR1-IAA31
  Kd: > 1000 nM
TIR1-IAA28
  Kd: ~75 nM and 75 nM
TIR1-IAA3
  Kd: 17 ± 3.43 nM
AFB5-IAA7
  Kd: 51.3 ± 12.6 nM
TIR1-IAA7 DII [1]
  Kd: 218 nM
TIR1-bdl
  specific binding of [3H] IAA: abolish specific auxin binding
TIR1-IAA1
  Kd: 44.3 ± 6.67 nM
TIR1-IAA7 K35Q R36Q
  auxin binding diminished: around 50%
TIR1-IAA7
  Kd: 17.8 ± 7.81 nM
TIR1-IAA17
  Kd: 33 ± 3 nM
TIR1-IAA7 K35Q
  auxin binding diminished: around 50%
IAA7
  binding of [3H] IAA: lacked appreciable binding
TIR1-IAA12 GWPPVR
  Kd: 72.5 ± 21.6 nM
IAA7 DII
  binding of [3H] IAA: lacked appreciable binding
TIR1-slr
  specific binding of [3H] IAA: abolish specific auxin binding
TIR1
  binding of [3H] IAA: lacked appreciable binding
TIR1-IAA7^axr2-1
  binding of [3H] IAA: did not bind auxin
TIR1-DI-DII
  Kd: 13.8 ± 4.63 nM
TIR1-IAA7 DII [2]
  TIR1 association with the DII peptide (SPR): enhanced association with the peptide
TIR1-IAA14
  Kd: 10.1 nM

## Biotin-AKAQVVGWPPVRNYRKN [Biotinylated DII IAA7 peptide (SPR)]
TIR1-ASK1 complex
  binding result: binds
